The results in this text go back to ChEMBL document CHEMBL4428072, “Pharmacophore Model To Discover OX1 and OX2 Orexin Receptor Ligands” (J Med Chem, 2016).

Assay [1] deals with T1, Orexin receptor type 2 (Homo sapiens) (UniProt O43614).
T1 sequence (whole entry): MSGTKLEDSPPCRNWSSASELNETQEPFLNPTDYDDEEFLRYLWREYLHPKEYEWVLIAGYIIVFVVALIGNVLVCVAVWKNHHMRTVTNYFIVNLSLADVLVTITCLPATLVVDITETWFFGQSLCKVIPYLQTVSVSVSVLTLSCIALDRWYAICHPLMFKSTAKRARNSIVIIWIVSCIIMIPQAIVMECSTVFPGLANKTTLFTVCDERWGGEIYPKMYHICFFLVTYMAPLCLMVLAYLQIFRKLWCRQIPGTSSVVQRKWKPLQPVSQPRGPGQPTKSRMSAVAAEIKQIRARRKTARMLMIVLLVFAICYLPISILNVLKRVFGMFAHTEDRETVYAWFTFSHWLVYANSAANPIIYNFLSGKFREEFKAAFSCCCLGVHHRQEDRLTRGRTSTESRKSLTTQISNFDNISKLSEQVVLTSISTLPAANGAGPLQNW
Briefly: Agonist activity at human OX2 receptor expressed in CHO cells assessed as induction of Ca2+ elevation at 5 uM after 2 mins by FLIPR calcium 4 assay relative to orexin-A. The class given is functional, cell-based. A digest of the protocol:
(§1)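 Screening in CHO-hOX1 or CHO-hOX2 cells loaded with Calcium 4 dye in HBM (137 mM NaCl, 20 mM Hepes, 1 mM CaCl2, pH 7.4) + probenecid. Fluorescence at 485/525 nm, 37 °C. 30 s baseline, compound added to 5 μM final and read for 120 s; the delayed response was read 30 min after addition for 30 s. Tested once in triplicate; % of full orexin-A activation.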

For assay [2], the species on record is Homo sapiens. Briefly: Ratio of Ki for human OX1 receptor expressed in […] to Ki for human OX2 receptor expressed in […] by [125I]-orexin A displacement assay. It is filed as cell membranes. A digest of the protocol:
(§2)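 Intact CHO-hOX1 or CHO-hOX2 cells in HBM + 0.1% stripped BSA + 30 μM dyngo 4a, preincubated 10 min (10 μM antagonist used to define nonspecific binding). 0.05 nM [125I]-orexin-A added with compound (10 nM–100 μM, 10-fold series). Incubated 90 min at room temperature, wells dried, scintillation counted. At least three experiments; IC50/Ki by nonlinear fitting.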

For assay [3], the target named is T1, Orexin receptor type 2 (Homo sapiens). Briefly: Agonist activity at human OX2 receptor expressed in […] assessed as induction of Ca2+ elevation at 10 uM after 30 mins by FLIPR back ground response. The class given is functional, cell-based. The essentials: (§3)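 CHO-hOX1 or CHO-hOX2 cells plated overnight at 1.5 × 10^4 cells/well, loaded with Calcium 4 dye in HBM + probenecid for 60 min at 37 °C. Fluorescence read at 485/525 nm, 37 °C. 30 s baseline, then compound at 10 μM (tested twice in validation; thrice at 1 and 10 μM in quadruplicate in characterization). Response expressed as % of orexin-A maximal response; background response measured within each experiment.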

For assay [4], the target named is T2, Orexin/Hypocretin receptor type 1 (Homo sapiens) (UniProt O43613).
T2 sequence (whole entry): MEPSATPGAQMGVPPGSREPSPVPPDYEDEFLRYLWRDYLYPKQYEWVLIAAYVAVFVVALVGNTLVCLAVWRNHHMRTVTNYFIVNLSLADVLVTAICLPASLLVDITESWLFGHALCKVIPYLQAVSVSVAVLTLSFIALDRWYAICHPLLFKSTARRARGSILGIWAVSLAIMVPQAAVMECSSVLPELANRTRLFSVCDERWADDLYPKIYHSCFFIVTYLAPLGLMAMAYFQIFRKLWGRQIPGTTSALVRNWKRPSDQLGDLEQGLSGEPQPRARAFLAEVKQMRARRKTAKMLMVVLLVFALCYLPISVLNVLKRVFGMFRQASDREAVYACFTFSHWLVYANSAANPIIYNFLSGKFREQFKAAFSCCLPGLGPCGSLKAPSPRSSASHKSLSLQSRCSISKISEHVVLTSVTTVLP
Briefly: Agonist activity at human OX1 receptor expressed in CHO cells assessed as induction of Ca2+ elevation at 5 uM after 30 mins by FLIPR calcium 4 assay relative to orexin-A. The class given is functional, cell-based. A digest of the protocol:
as §1

The target in assay [5] is T2, Orexin/Hypocretin receptor type 1 (Homo sapiens). Briefly: Agonist activity at human OX1 receptor expressed in […] assessed as induction of Ca2+ elevation at 10 uM after 30 mins by FLIPR calcium 4 assay relative to orexin-A. The class given is functional, cell-based. The essentials: as §3
The target of assay [6] is T3, Orexin receptor type 2 (Homo sapiens, UniProt O43614).
T3 sequence (O43614 whole entry): T1 sequence (whole entry)
Briefly: Displacement of [125I]-orexin A from human OX2 receptor expressed in […] after 90 mins by scintillation counting. A digest of the protocol: as §2
On the technique in general: In a radioligand displacement assay an active substance lowers the binding of a labelled ligand.

Assay [7] concerns the target T2, Orexin/Hypocretin receptor type 1 (Homo sapiens). Briefly: Agonist activity at human OX1 receptor expressed in CHO cells assessed as induction of Ca2+ elevation at 5 uM after 2 mins by FLIPR calcium 4 assay relative to orexin-A. It is filed as functional, cell-based. The essentials:
as §1

For assay [8] the target is unchanged. Briefly: Displacement of [125I]-orexin A from human OX1 receptor expressed in […] at 10 uM after 90 mins by scintillation counting.
In assay [9] the target is T1, Orexin receptor type 2 (Homo sapiens). Briefly: Agonist activity at human OX2 receptor expressed in […] assessed as induction of Ca2+ elevation at 10 uM after 30 mins by FLIPR calcium 4 assay relative to orexin-A. The class given is functional, cell-based. A digest of the protocol: as §3
In assay [10] the target is T2, Orexin/Hypocretin receptor type 1 (Homo sapiens). Briefly: Agonist activity at human OX1 receptor expressed in […] assessed as induction of Ca2+ elevation at 10 uM after 30 mins by FLIPR back ground response. It is filed as functional, cell-based. The essentials:
as §3

For assay [11], the system named is CHO. Briefly: Induction Ca2+ levels in CHO cells at 1 uM by FLIPR calcium 4 assay. The class given is functional, cell-based. To be noted: Cricetulus griseus. A digest of the protocol:
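Control CHO cells lacking orexin receptors, loaded with Calcium 4 dye in HBM + probenecid for 60 min at 37 °C. Compound added (1 and 10 μM) and the Ca2+ fluorescence response read at 485/525 nm at 37 °C.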

In assay [12] the target is T1, Orexin receptor type 2 (Homo sapiens). Conditions: CHO, at 10 µM.

What is called pIC50 is −log10 of the IC50, conventionally taken in molar units. A higher pIC50 goes with a low IC50. The pKi is the negative decadic logarithm of the Ki, by convention in mol/L. High values mean a small Ki, low ones a large Ki. By inhibition is commonly meant how much of the control response was suppressed. A high value points to a strong effect.

pIC50, pKi: −log10 of the molar value. Activity calls are given as the source filed them. No cut-off for these calls is given here. Some results are limits rather than exact numbers.

Take `COC(=O)CN(C(C)=O)C(c1ccccc1)c1cc(Br)ccc1NC(=O)c1ccccc1Cl` (stereo not drawn): the outcome in assay [1], in assay [4] and in assay [7] was Active. Also, the Ratio Ki in [2] was determined as 10. For the same molecule, the figures for the fold change (FC) in assay [3] and in assay [10] were 1.4 to 2.2 and 3.4, respectively. In addition, the Activity was 7.3% in assay [5] and 1 to 3.7% in assay [9]. The pIC50 in [6] was 5.77. In assay [6], this molecule had a negative-log Ki (pKi) of 5.60. For the same molecule, the inhibition in [8] and in [12] was above 70% each time. The outcome in assay [11] was inactive.
